Assay results as given in ChEMBL document CHEMBL1144702, “Synthesis and structure-activity relationship studies on tryprostatin A, an inhibitor of breast cancer resistance protein” (Bioorg Med Chem, 2008).
The source made the active and inactive calls. The calls are words filed in the database; no cut-off is given here.

Tests used:
[1] = Cell cycle arrest in mouse tsFT210 cells assessed as accumulation at M phase at 100 uM after 18 hrs by flow cytometry; format: functional, cell-based
How it was run: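 Synchronous-culture assay: tsFT210 cells seeded at 1x10^5 cells/mL, preincubated 1 h at 32 °C, then incubated with compound 18 h at 32 °C; morphology checked by microscopy; DNA content by flow cytometry after staining with 50 μg/mL propidium iodide, 0.1% sodium citrate, 0.2% NP-40; nuclei/chromosomes stained with Hoechst 33258 after KCl swelling and Carnoy fixation.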

[2] = Antiproliferative activity against mouse tsFT210 cells after 48 hrs by WST-8 assay; format: functional, cell-based; details: tsFT210, 48 h
How it was run: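 tsFT210 cells (temperature-sensitive cdc2 mutant from mouse mammary carcinoma FM3A), kept in RPMI 1640 with 10% fetal calf serum at 32 °C; exponentially growing cells exposed to compound at 32 °C for 48 h, then WST-8 added for 4 h at 37 °C; absorbance at 450 nm read to estimate cell number; IC50 reported.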

[3] = Cytotoxicity against human H520 cells at 100 uM after 72 hrs by Cell Titer 96 Aqueous Non-Radioactive assay; format: functional; details: NCI-H520, 72 h, read-out: Inhibition
How it was run: (§1)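 MCF7, NCI-H520 or PC-3 cells (RPMI-1640, 10% FBS) plated 1 × 10^4/well, 24 h at 37 °C, exposed 72 h to drug at 10 or 100 μM in DMSO or EtOH vehicle (controls usually 0.2%). Survival by MTS/PMS formazan absorbance at 490 nm, plate blank subtracted, as percent of vehicle wells; quadruplicate; etoposide or m-AMSA positive controls.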

OVCAR-3 = experiment: Cytotoxicity against human OVCAR-3 cells; format: functional
MCF7 [4] = experiment: Cytotoxicity against human MCF7 cells at 100 uM after 72 hrs by Cell Titer 96 Aqueous Non-Radioactive assay; format: functional; details: MCF7, 72 h, read-out: Inhibition; how it was run: as §1
MCF7 [5] = experiment: Cytotoxicity against human MCF7 cells at 10 uM after 72 hrs by Cell Titer 96 Aqueous Non-Radioactive assay; format: functional; details: MCF7, 72 h, read-out: Inhibition; how it was run: as §1
[6] = Cytotoxicity against human […]; format: functional
PC-3 [7] = experiment: Cytotoxicity against human PC3 cells at 10 uM after 72 hrs by Cell Titer 96 Aqueous Non-Radioactive assay; format: functional; details: PC-3, 72 h, read-out: Inhibition; how it was run: as §1
EKVX = experiment: Cytotoxicity against human EKVX cells; format: functional
COLO 205 = experiment: Cytotoxicity against human COLO205 cells; format: functional
MCF7 [8] = experiment: Cytotoxicity against human MCF7 cells after 72 hrs by Cell Titer 96 Aqueous Non-Radioactive assay; format: functional; details: MCF7, 72 h
How it was run: (§2)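 MCF7, NCI-H520 and PC-3 cells in RPMI-1640 + 10% FBS, 2 mM L-glutamine, 0.1 mM non-essential amino acids; 1 × 10^4 cells/well, 24 h at 37 °C, then drug in DMSO or EtOH (<1%) for 72 h. Cells under 50% survival at 100 μM retested over further concentrations for GI50. MTS/PMS read at 490 nm, blank subtracted, versus vehicle wells; quadruplicate or more.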

LOX IMVI = experiment: Cytotoxicity against human LOX IMVI cells; format: functional
PC-3 [9] = experiment: Cytotoxicity against human PC3 cells after 72 hrs by Cell Titer 96 Aqueous Non-Radioactive assay; format: functional; details: PC-3, 72 h; how it was run: as §2
CCRF-CEM = experiment: Cytotoxicity against human CCRF-CEM cells; format: functional
[10] = Cytotoxicity against human H520 cells at 10 uM after 72 hrs by Cell Titer 96 Aqueous Non-Radioactive assay; format: functional; details: NCI-H520, 72 h, read-out: Inhibition; how it was run: as §1
SR = experiment: Cytotoxicity against human SR cells; format: functional
RPMI-8226 = experiment: Cytotoxicity against human RPMI8226 cells; format: functional
[11] = Cell cycle arrest in mouse tsFT210 cells assessed as accumulation at M phase at 30 uM after 18 hrs by flow cytometry; format: functional, cell-based
How it was run: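 Murine temperature-sensitive cdc2 mutant tsFT210 cells (from FM3A), kept in RPMI 1640 + 10% FCS at permissive 32 °C; seeded 1x10^5 cells/mL, preincubated 1 h at 32 °C, compound added, 18 h at 32 °C. Microscopy, then propidium iodide (50 μg/mL, 0.1% sodium citrate, 0.2% NP-40) flow cytometry for DNA content; Carnoy-fixed nuclei stained with Hoechst 33258.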

K562 = experiment: Cytotoxicity against human K562 cells; format: functional
[12] = Inhibition of tubulin polymerization in presence of microtubule-associated proteins
How it was run: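 Tubulin containing MAPs in PME buffer (100 mM PIPES pH 6.9, 2 mM EGTA, 1 mM MgSO4) with GTP and drug in DMSO, tubulin added last; 37 °C, absorbance change at 351 nm over 10 min. Drug concentration varied across runs for delta absorbance versus concentration curves; colchicine standard curves made for each tubulin batch.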

UO-31 = experiment: Cytotoxicity against human UO31 cells; format: functional
DU-145 = experiment: Cytotoxicity against human DU145 cells; format: functional
HOP-92 = experiment: Cytotoxicity against human HOP92 cells; format: functional
[13] = Cytotoxicity against human HL60 (TB) cells; format: functional; details: HL-60
PC-3 [14] = experiment: Cytotoxicity against human PC3 cells at 100 uM after 72 hrs by Cell Titer 96 Aqueous Non-Radioactive assay; format: functional; details: PC-3, 72 h, read-out: Inhibition; how it was run: as §1
IGROV-1 = experiment: Cytotoxicity against human IGROV1 cells; format: functional
BT-549 = experiment: Cytotoxicity against human BT549 cells; format: functional

Compound: COc1ccc2c(C[C@@H]3NC(=O)[C@H](Cc4ccccc4)NC3=O)c[nH]c2c1
- Activity [1]: Active
- IC50 [2]: 100 µM

Compound: COc1ccc2c(C[C@@H]3NC(=O)[C@@H]4CCCN4C3=O)c(CC=C(C)C)[nH]c2c1 [TRYPROSTATIN A]
- cell survival (% of vehicle control) at 100 µM [3]: 79.4%
- GI50 (OVCAR-3): > 100 µM
- cell survival (% of vehicle control) at 100 µM (MCF7 [4]): 95%
- cell survival (% of vehicle control) at 10 µM (MCF7 [5]): > 100%
- GI50 [6]: > 100 µM
- percent cell survival relative to vehicle control at 10 µM (PC-3 [7]): 99.2%
- GI50 (EKVX): > 100 µM
- GI50 (COLO 205): > 100 µM
- GI50 (MCF7 [8]): > 100 µM
- GI50 (LOX IMVI): > 100 µM
- GI50 (PC-3 [9]): 94 µM
- GI50 (CCRF-CEM): > 100 µM
- percent cell survival relative to vehicle at 10 µM [10]: 80.1%
- GI50 (SR): 5.68 µM
- GI50 (RPMI-8226): 37.1 µM
- Activity [11]: Active
- GI50 (K562): 2.73 µM
- IC50 [12]: 250 µM
- IC50 [2]: 68 µM
- GI50 (UO-31): > 100 µM
- GI50 (DU-145): > 100 µM
- GI50 (HOP-92): 21.2 µM
- GI50 [13]: 11.3 µM
- percent cell survival at 100 µM (PC-3 [14]): 95.6%
- GI50 (IGROV-1): 90.5 µM
- GI50 (BT-549): 79.7 µM
